Screening results as filed in PubChem.
INS-1E ATP HTS: preserves ATP levels in cytokine-treated INS-1E cells. INS-1E cytokine-induced death, ATP luminescence, 48 h; normalised: neutral wells 0, positive control 100. protection from cytokine-induced ATP loss, % at 10 µM. hit rate 0.1% among 20,000. AID 488910;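 active = mean replicate protection from cytokine-induced ATP loss at least 50% and at least 75% of replicates each reaching 50%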
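Material: INS-1E rat cells; Quantity: 8000 cells/well; Buffer or medium: phenol-red-free RPMI with 5% fetal bovine serum; Probe or stimulus: cytokine cocktail of IFN-γ, TNF-α and IL-1β; Compound dosing: single test concentration per compound, delivered by pin transfer; Incubation: 48 h co-treatment, 10 min post-lysis read; Signal: CellTiter-Glo luminescence.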
A1 apoptosis 2: blocks A1, raising caspase activity; MEF A1-2A-BIM cells, caspase-Glo luminescence, 3 h; percent of clofoctol response, DMSO zero; caspase activation, % (concentration not given with the values); 24,000 tested, under 10 active; AID 2465; in the data active = caspase activation above about 5.9%
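Evaluation: Caspase-3/7 activity from luminescence increase | Assay system: A1-2A-BIM mouse embryonic fibroblasts | Quantity: 2500 MEF cells/well | Medium: RPMI-1640 plus 10% FBS | Detection: Caspase-Glo 3/7 luminescence, 1 h at room temperature | Dosing: 50 nL compound per well, pinned | Timing: Cells settled overnight, compound exposure 3 h at 37 °C, 5% CO2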
T cruzi intra: inhibitors of intracellular Trypanosoma cruzi; intracellular Trypanosoma cruzi in host cells, plate reader; activity score (inhibition), % at 5.01 µM; hit rate 4.9% among 22,000; AID 651903; in the data active = activity score above about 55%;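 note: parasites and compound incubated about four days before reading; 0% = median of neutral control wells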
Active calls of the source: *; · = not tested or not shown. This is one part of a sample in which hits are shown more often than they occur.

SMILES	INS-1E ATP HTS	A1 apoptosis 2	T cruzi intra
C[C@H]1CN([C@@H](C)CO)C(=O)Cc2cc(NS(=O)(=O)c3ccc(F)cc3)ccc2O[C@@H]1CN(C)Cc1ccc(-c2ccccc2)cc1	-19.3	-0.4	70.6*
C[C@@H]1CN([C@H](C)CO)C(=O)c2cccc(NC(=O)Nc3ccccc3)c2O[C@@H]1CN(C)Cc1ccc(Cl)c(Cl)c1	-54.9	·	30.5
C[C@@H]1CCCCO[C@H](CN(C)C(=O)NC2CCCCC2)[C@@H](C)CN([C@H](C)CO)C(=O)c2cc(NC(=O)Nc3ccc(C(F)(F)F)cc3)ccc2O1	-8.6	·	63.8*
COC(=O)CCCCCCC(=O)N/N=C/c1ccc([N+](=O)[O-])c(O)c1	-1.7	-0.4	8.8
C[C@@H]1CN([C@@H](C)CO)C(=O)c2cccc(N(C)C)c2O[C@H]1CN(C)S(=O)(=O)c1cn(C)cn1	5.6	·	-5.7
CC(C)(C)OC(=O)Nc1cccc(/C=N/NC(=O)CCCCCCC(=O)Nc2ccccc2O)c1	-2.5	-0.5	26.6
O=C(CCCCCCC(=O)Nc1ccccc1O)N/N=C/c1ccc([N+](=O)[O-])c(O)c1	12.8	-0.6	-2.1
C[C@@H]1CN([C@@H](C)CO)C(=O)Cc2cc(NC(=O)Cc3ccccc3)ccc2O[C@H]1CN(C)Cc1ccc(-c2ccccc2)cc1	·	1.5	·
O=C(NO)c1cccc(C(=O)N/N=C/c2cn(S(=O)(=O)c3ccccc3)c3ccccc23)c1	9.2	-0.8	2.7
NCCCCCCNC(=O)[C@@H]1C[C@@H]2C(=O)NCC(=O)N2[C@@H]1c1cccc(OCCO)c1	·	-1.0	·
C[C@H](CO)N1C[C@H](C)[C@H](CN(C)Cc2ccc(C(F)(F)F)cc2)Oc2ccc(NS(=O)(=O)c3ccc(F)cc3)cc2C1=O	-4.9	0.6	-7.4
C[C@H]1CN([C@@H](C)CO)C(=O)c2cccc(NC(=O)c3ccc(-c4nccs4)cc3)c2O[C@@H]1CN(C)Cc1ccc(-c2ccccc2)cc1	-29.1	-0.8	70.3*
C[C@H]1CN([C@@H](C)CO)C(=O)c2cccc(NC(=O)c3ccncc3)c2O[C@H]1CN(C)Cc1ccc2c(c1)OCO2	0.7	-0.7	62.3*
COc1ccc([Si](C)(C)[C@@H]2[C@@H](CCn3cc(CCO)nn3)O[C@]3(C(=O)N(c4ccccc4)c4ccccc43)[C@H]2C)cc1	·	12.2*	·
COc1ccc(CN(C)C[C@@H]2OCCCC[C@@H](C)Oc3ccc(NC(=O)Nc4ccc(C(F)(F)F)cc4)cc3C(=O)N([C@H](C)CO)C[C@@H]2C)cc1	-32.4	·	62.8*
C[C@H]1CN([C@@H](C)CO)C(=O)Cc2cc(NC(=O)Nc3ccccc3)ccc2O[C@H]1CN(C)Cc1ccc(-c2ccccc2)cc1	7.7	0.0	-17.6
CN1C(=O)N[C@@H]2c3ccccc3O[C@@]1(C)[C@@H]2CO[Si](C)(C)C(C)(C)C	·	-1.2	·
C[C@@H]1CCCCO[C@@H](CN(C)Cc2ccccc2)[C@@H](C)CN([C@H](C)CO)C(=O)c2cc(NC(=O)Nc3cccc4ccccc34)ccc2O1	0.6	0.2	56.6*
C[C@H]1CN([C@@H](C)CO)C(=O)Cc2cc(NC(=O)Nc3ccc(F)cc3)ccc2O[C@H]1CN(C)Cc1ccc(Cl)c(Cl)c1	-51.9	2.0	64.0*
C[C@H]1CN([C@@H](C)CO)C(=O)Cc2cc(NC(=O)Nc3cccc4ccccc34)ccc2O[C@H]1CN(C)Cc1ccc(C(F)(F)F)cc1	-80.5	·	72.8*
CC(C)(C)OC(=O)N1CCC[C@H]1/C=N/NC(=O)CCCCCC(=O)NO	·	0.7	·
Cc1noc(C)c1S(=O)(=O)Nc1ccc2c(c1)C(=O)N([C@H](C)CO)C[C@H](C)[C@H](CN(C)Cc1ccc(-c3ccccc3)cc1)O2	-16.8	-0.2	65.3*
O=C(O)CCCCCC(=O)N/N=C/c1cc(F)ccc1O	4.3	0.2	-11.6
C[C@H](CO)N1C[C@H](C)[C@H](CN(C)Cc2ccncc2)Oc2ncc(-c3cccc(C(F)(F)F)c3)cc2C1=O	·	-0.4	45.7
C[C@@H]1CCCCO[C@H](CN(C)C(=O)Nc2ccc(C(F)(F)F)cc2)[C@@H](C)CN([C@H](C)CO)C(=O)c2cc(NC(=O)Nc3ccc(F)cc3)ccc2O1	-16.4	0.3	65.2*
SMILES	INS-1E ATP HTS	A1 apoptosis 2	T cruzi intra
C/C=C(C)\C=N\NC(=O)CCCCC(=O)NO	10.1	0.0	-0.6
C=CC[C@]1(C(=O)NCCCOC)N=C(c2ccc(OCCCO)cc2)O[C@H]1c1ccccc1	·	-0.2	·
C[C@@H]1CN([C@H](C)CO)C(=O)c2cc(NC(=O)Cn3cnnn3)ccc2O[C@H]1CN(C)Cc1ccc(C(=O)Nc2ccccc2N)cc1	-12.2	-1.9	29.4
C=CCNC(=O)[C@@H]1[C@H]2C(=O)O[C@H](c3ccccc3)[C@H](c3ccccc3)N2[C@H](c2ccc(OCCO)cc2)[C@@]12C(=O)Nc1ccc(C#CCC(C(=O)OC)C(=O)OC)cc12	·	0.2	·
C[C@H]1CN([C@@H](C)CO)C(=O)c2cccc(NC(=O)Nc3ccc4c(c3)OCO4)c2O[C@H]1CN(C)Cc1ccc(C(F)(F)F)cc1	-10.7	0.3	25.9
O=C(NO)c1cccc(C(=O)N/N=C/c2ccccc2)c1	8.9	-0.9	-9.9
C[C@@H]1CN([C@H](C)CO)C(=O)Cc2cc(NC(=O)Nc3ccc(C(F)(F)F)cc3)ccc2O[C@@H]1CN(C)S(=O)(=O)c1ccc(F)cc1	-8.6	-0.3	71.6*
Cc1ccc(S(=O)(=O)N(C)C[C@@H]2Oc3c(NS(=O)(=O)c4cn(C)cn4)cccc3C(=O)N([C@H](C)CO)C[C@@H]2C)cc1	8.8	-0.6	-23.8
COc1ccc(S(=O)(=O)Nc2ccc3c(c2)CC(=O)N([C@@H](C)CO)C[C@H](C)[C@H](CN(C)Cc2ccccc2)O3)cc1	2.1	-0.5	43.5
C=CCOC(=O)C(=O)/C=C/C1CC1	·	2.1	·
O=C(N/N=C/c1ccc(Br)o1)c1ccccn1	-7.3	-3.5	22.8
CC(C)(C)OC(=O)NC/C=N/NC(=O)c1ccccn1	-2.1	-1.2	11.9
O=C(CCCCCCC(=O)N/N=C/c1ccc(CO)o1)NO	51.6*	·	-3.1
C[C@@H]1CN([C@@H](C)CO)C(=O)c2cccc(NC(=O)c3ccc(-c4nccs4)cc3)c2O[C@H]1CN(C)C(=O)Nc1ccc(C(F)(F)F)cc1	1.2	·	67.9*
C[C@@H]1CN([C@H](C)CO)C(=O)Cc2cc(NS(=O)(=O)c3ccccc3)ccc2O[C@@H]1CN(C)Cc1ccc(C(F)(F)F)cc1	-28.2	0.5	59.0*
O=C(N/N=C/c1cccc(Br)c1)c1ccccc1O	-14.7	-2.8	-13.5
C[C@H]1CN([C@@H](C)CO)C(=O)Cc2cc(NC(=O)Nc3cccc4ccccc34)ccc2O[C@H]1CN(C)Cc1ccc(C(=O)Nc2ccccc2N)cc1	-9.3	0.2	74.2*
Cc1ccc(S(=O)(=O)Nc2ccc3c(c2)CC(=O)N([C@H](C)CO)C[C@H](C)[C@@H](CN(C)Cc2ccc(Oc4ccccc4)cc2)O3)cc1	·	-2.1	·
